Columns and labels:
Type in all cases: functional
SF-268 = assay: Cytotoxicity against human SF268 cells assessed as cell growth at 10 uM after 48 hrs by sulforhodamine B assay; details: SF-268, 48 h, read-out: Activity
U-251 [1] = assay: Cytotoxicity against human U251 cells assessed as cell growth at 0.001 uM after 48 hrs by sulforhodamine B assay; details: U-251, 48 h, read-out: Activity
IGROV-1 [2] = assay: Cytotoxicity against human IGROV1 cells assessed as cell growth at 0.001 uM after 48 hrs by sulforhodamine B assay; details: IGROV-1, 48 h, read-out: Activity
NCI-H322M = assay: Cytotoxicity against human NCI-H322M cells assessed as cell growth at 100 nM after 48 hrs by sulforhodamine B assay; details: read-out: Activity
OVCAR-3 = assay: Cytotoxicity against human OVCAR-3 cells assessed as cell growth at 0.001 uM after 48 hrs by sulforhodamine B assay; details: OVCAR-3, 48 h, read-out: Activity
SNB-75 = assay: Cytotoxicity against human SNB75 cells assessed as cell growth at 0.01 uM after 48 hrs by sulforhodamine B assay; details: SNB-75, 48 h, read-out: Activity
SK-MEL-2 [3] = assay: Growth inhibition of human SK-MEL-2 cells after 48 hrs by sulforhodamine B assay; details: SK-MEL-2, 48 h; for CC50: read-out: LC50 (the source's name)
Procedure, shortened: (§1)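 NCI 60-cell screen, five-dose mode. Cells grown in RPMI 1640 with 5% FBS and 2 mM L-glutamine and plated at 5000-40,000 cells/well according to doubling time. After 24 h preincubation, a Tz plate was TCA-fixed. Five concentrations (10-fold or 1/2 log dilutions) were applied for 48 h at 37 °C. SRB staining read at 515 nm. IC50 taken from [(Ti-Tz)/(C-Tz)]×100 = 50.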

SN12C = assay: Cytotoxicity against human SN12C cells assessed as cell growth at 100 nM after 48 hrs by sulforhodamine B assay; details: read-out: Activity
SK-MEL-2 [4] = assay: Cytotoxicity against human SK-MEL-2 cells assessed as cell growth at 10 uM after 48 hrs by sulforhodamine B assay; details: SK-MEL-2, 48 h, read-out: Activity
SK-MEL-5 [5] = assay: Cytotoxicity against human SK-MEL-5 cells assessed as cell growth at 100 nM after 48 hrs by sulforhodamine B assay; details: SK-MEL-5, 48 h, read-out: Activity
HOP-92 = assay: Growth inhibition of human HOP92 cells after 48 hrs by sulforhodamine B assay; details: HOP-92, 48 h; for CC50: read-out: LC50 (the source's name); procedure, shortened: as §1
[6] = Growth inhibition of human Hs 578T cells after 48 hrs by sulforhodamine B assay; details: for CC50: read-out: LC50 (the source's name); procedure, shortened: as §1
U-251 [7] = assay: Cytotoxicity against human U251 cells assessed as cell growth at 10 uM after 48 hrs by sulforhodamine B assay; details: U-251, 48 h, read-out: Activity
SK-MEL-5 [8] = assay: Cytotoxicity against human SK-MEL-5 cells assessed as cell growth at 10 uM; details: read-out: Activity
Procedure, shortened: (§2)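 NCI-60 screen: cells grown in RPMI 1640 with 5% FBS and 2 mM L-glutamine, plated at 5000–40,000 cells/well according to doubling time, and preincubated 24 h at 37 °C, 5% CO2. The single 10 µM dose (DMSO stock) was added, then incubated 48 h. Cells were TCA-fixed and stained with 0.4% SRB, read at 515 nm, and growth % calculated against time-zero and control plates.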

A549 [9] = assay: Growth inhibition of human A549 cells after 48 hrs by sulforhodamine B assay; details: A549, 48 h
Procedure, shortened: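 NCI five-dose SRB assay in RPMI 1640 with 5% FBS and 2 mM L-glutamine. Cells were preincubated 24 h, then exposed 48 h at 37 °C to five concentrations (10-fold or half-log serial dilutions from DMSO stocks). TCA fixation, SRB staining, and absorbance at 515 nm followed. IC50 was taken where [(Ti−Tz)/(C−Tz)]×100 = 50, with Tz as time-zero cell density.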

M14 [10] = assay: Cytotoxicity against human M14 cells assessed as cell growth at 1 uM after 48 hrs by sulforhodamine B assay; details: M14, 48 h, read-out: Activity
HOP-62 = assay: Cytotoxicity against human HOP62 cells assessed as cell growth at 100 nM after 48 hrs by sulforhodamine B assay; details: HOP-62, 48 h, read-out: Activity
A549 [11] = assay: Cytotoxicity against human A549 cells assessed as cell growth at 1 uM after 48 hrs by sulforhodamine B assay; details: A549, 48 h, read-out: Activity
Procedure, shortened: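 NCI-60 five-dose screen. Cells were grown in RPMI 1640 with 5% FBS and 2 mM L-glutamine, plated at 5000–40,000 cells/well and preincubated for 24 h. Time-zero plates were TCA-fixed. DMSO-solubilized drug was added at five concentrations (10-fold or ½-log serial dilutions) for 48 h at 37 °C, 5% CO2. Cells were TCA-fixed, stained with 0.4% SRB and read at 515 nm. Percent growth used time-zero, control and test absorbances.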

OVCAR-4 = assay: Cytotoxicity against human OVCAR4 cells assessed as cell growth at 10 uM after 48 hrs by sulforhodamine B assay; details: OVCAR-4, 48 h, read-out: Activity
SF-295 = assay: Cytotoxicity against human SF295 cells assessed as cell growth at 1 uM after 48 hrs by sulforhodamine B assay; details: SF-295, 48 h, read-out: Activity
M14 [12] = assay: Cytotoxicity against human M14 cells assessed as cell growth at 100 nM after 48 hrs by sulforhodamine B assay; details: M14, 48 h, read-out: Activity
COLO 205 = assay: Cytotoxicity against human COLO205 cells assessed as cell growth at 10 uM; details: read-out: Activity
Procedure, shortened: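 Single-dose NCI-60 screen at 10 µM. Cells were grown in RPMI 1640 with 5% FBS and 2 mM L-glutamine, then treated for 48 h at 37 °C. Protein was measured by SRB staining with absorbance at 515 nm. Percentage growth was recorded, and inhibition percentage was calculated as 100 minus growth percentage.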

MOLT-4 = assay: Cytotoxicity against human MOLT4 cells assessed as cell growth at 10 uM; details: read-out: Activity; procedure, shortened: as §2
HL-60(TB) = assay: Cytotoxicity against human HL-60(TB) cells assessed as cell growth at 0.01 uM after 48 hrs by sulforhodamine B assay; details: HL-60, 48 h, read-out: Activity
Procedure, shortened: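 NCI 60-cell panel. Cells are grown in RPMI 1640 with 5% FBS and 2 mM L-glutamine, seeded at 5000–40,000 cells/well according to doubling time, and preincubated 24 h. Time-zero plates are TCA-fixed. Compound from DMSO stock is given at five 10-fold or 1/2-log concentrations for 48 h at 37 °C, 5% CO2. Suspension cells are fixed with 80% TCA (final 16%) and SRB-stained, with absorbance at 515 nm. Percent growth is derived from Tz, control and test readings.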

IGROV-1 [13] = assay: Growth inhibition of human IGROV1 cells after 48 hrs by sulforhodamine B assay; details: IGROV-1, 48 h; for CC50: read-out: LC50 (the source's name); procedure, shortened: as §1

Structure (SMILES)	growth at 10 µM (SF-268) [%]	growth at 0.001 µM (U-251 [1]) [%]	growth at 0.001 µM (IGROV-1 [2]) [%]	growth at 0.1 µM (NCI-H322M) [%]	growth at 0.001 µM (OVCAR-3) [%]	growth at 0.01 µM (SNB-75) [%]	GI50 (SK-MEL-2 [3]) [µM]	TGI (SK-MEL-2 [3]) [µM]	CC50 (SK-MEL-2 [3]) [µM]	growth at 0.1 µM (SN12C) [%]	growth at 10 µM (SK-MEL-2 [4]) [%]	growth at 0.1 µM (SK-MEL-5 [5]) [%]	GI50 (HOP-92) [µM]	TGI (HOP-92) [µM]	CC50 (HOP-92) [µM]	GI50 [6] [µM]	TGI [6] [µM]	CC50 [6] [µM]	growth at 10 µM (U-251 [7]) [%]	growth at 10 µM (SK-MEL-5 [8]) [%]	further results
Cc1cc(O)cc(-c2nn(CC#N)cc2-c2ccnc(-c3ccc(Oc4ccccc4)cc3)c2)c1	-95	97	98	95	92	79	3.44	11.7	44.2	86	-81	94	1.59	5.24	39.5	2.02	6.08	> 100	-98	64.3	GI50 (A549 [9]): 2 µM; LC50 (A549 [9]): 24.7 µM; TGI (A549 [9]): 5.07 µM; growth at 1 µM (M14 [10]): -96%; growth at 0.1 µM (HOP-62): 101%; growth at 1 µM (A549 [11]): -37%; growth at 10 µM (OVCAR-4): -83%; growth at 1 µM (SF-295): 30%; growth at 0.1 µM (M14 [12]): 94%; growth at 10 µM (COLO 205): 28.4%; growth at 10 µM (MOLT-4): 30%; growth at 0.01 µM (HL-60(TB)): 95%; GI50 (IGROV-1 [13]): 1.74 µM; TGI (IGROV-1 [13]): 3.75 µM; CC50 (IGROV-1 [13]): 8.07 µM
COc1cc(C)cc(-c2nn(CC#N)cc2-c2ccc(-c3cccc(C(C)=O)c3)nc2)c1	-2	98	106	95	102	83	3.73	41.3	> 100	91	-14	65	2.63	9.09	> 100	1.28	3.87	31.2	-37	4.86	GI50 (A549 [9]): 3.87 µM; LC50 (A549 [9]): > 100 µM; TGI (A549 [9]): 30.8 µM; growth at 1 µM (M14 [10]): -53%; growth at 0.1 µM (HOP-62): 82%; growth at 1 µM (A549 [11]): 21%; growth at 10 µM (OVCAR-4): 10%; growth at 1 µM (SF-295): 16%; growth at 0.1 µM (M14 [12]): 58%; growth at 10 µM (COLO 205): -44.6%; growth at 10 µM (MOLT-4): 28.1%; growth at 0.01 µM (HL-60(TB)): 91%; GI50 (IGROV-1 [13]): 2.73 µM; TGI (IGROV-1 [13]): 10.4 µM; CC50 (IGROV-1 [13]): > 100 µM
Cc1cc(O)cc(-c2nn(CC#N)cc2-c2ccnc(-c3ccc(N(C)C)cc3)c2)c1	-58	101	107	93	105	75	4.15	15.8	> 100	91	-46	82	3.03	46.8	> 100	2.13	7	> 100	-66	-16.3	GI50 (A549 [9]): 4.18 µM; LC50 (A549 [9]): > 100 µM; TGI (A549 [9]): 54.5 µM; growth at 1 µM (M14 [10]): -39%; growth at 0.1 µM (HOP-62): 80%; growth at 1 µM (A549 [11]): 23%; growth at 10 µM (OVCAR-4): 9%; growth at 1 µM (SF-295): -5%; growth at 0.1 µM (M14 [12]): 82%; growth at 10 µM (COLO 205): 38.9%; growth at 10 µM (MOLT-4): 28.1%; growth at 0.01 µM (HL-60(TB)): 97%; GI50 (IGROV-1 [13]): 3.91 µM; TGI (IGROV-1 [13]): 24.8 µM; CC50 (IGROV-1 [13]): > 100 µM
COc1cc(C)cc(-c2c(-c3ccnc(-c4ccc(C(C)=O)cc4)c3)cnn2CC#N)c1	23	104	107	100	103	78	5.88	> 100	> 100	92	20	85	1.46	7.56	> 100	1.68	5.68	> 100	13	49.2	GI50 (A549 [9]): 3.68 µM; LC50 (A549 [9]): > 100 µM; TGI (A549 [9]): > 100 µM; growth at 1 µM (M14 [10]): -19%; growth at 0.1 µM (HOP-62): 84%; growth at 1 µM (A549 [11]): 25%; growth at 10 µM (OVCAR-4): 30%; growth at 1 µM (SF-295): 39%; growth at 0.1 µM (M14 [12]): 79%; growth at 10 µM (COLO 205): 42.6%; growth at 10 µM (MOLT-4): 58%; growth at 0.01 µM (HL-60(TB)): 99%; GI50 (IGROV-1 [13]): 3.57 µM; TGI (IGROV-1 [13]): > 100 µM; CC50 (IGROV-1 [13]): > 100 µM
COc1cc(C)cc(-c2c(-c3ccnc(-c4ccc(N(C)C)cc4)c3)cnn2CC#N)c1	20	95	95	20	98	65	0.204	> 100	> 100	28	10	-21	< 0.01	0.0553	> 100	0.166	> 100	> 100	6	-18.4	GI50 (A549 [9]): 0.155 µM; LC50 (A549 [9]): > 100 µM; TGI (A549 [9]): > 100 µM; growth at 1 µM (M14 [10]): -9%; growth at 0.1 µM (HOP-62): 33%; growth at 1 µM (A549 [11]): 5%; growth at 10 µM (OVCAR-4): 25%; growth at 1 µM (SF-295): -27%; growth at 0.1 µM (M14 [12]): -16%; growth at 10 µM (COLO 205): -71.1%; growth at 10 µM (MOLT-4): 9.77%; growth at 0.01 µM (HL-60(TB)): 52%; GI50 (IGROV-1 [13]): 0.0608 µM; TGI (IGROV-1 [13]): 40.9 µM; CC50 (IGROV-1 [13]): > 100 µM

Source: ChEMBL document CHEMBL1165950, “Design and synthesis of new potent anticancer pyrazoles with high FLT3 kinase inhibitory selectivity” (Bioorg Med Chem, 2010)
